This data set deals with MS2 coat protein. The data set is described as follows: apparent Kd, MS2 coat protein; higher = weaker binding; RNA-MaP array; FMN 200 µM where present. Put shortly: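 On Illumina sequencing-chip clusters, designs were transcribed by stalled E. coli RNA polymerase and titrated with SNAP-549-labelled MS2 coat protein (0.7 or 1.5 nM, doubling to 3 µM), without and then with constant ligand, in 100 mM Tris-HCl pH 7.5, 80 mM KCl, 4 mM MgCl2, BSA, DTT, yeast tRNA and Tween-20. Apparent Kd is the median of filtered per-cluster curve fits to green signal normalised to red-channel RNA signal and control-cluster median Fmax.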

[1] abbreviates: designed as: ON switch for flavin mononucleotide, no ligand.
Where [2] appears, read: ligand present: flavin mononucleotide, designed as: ON switch for flavin mononucleotide.
Where [3] appears, read: designed as: OFF switch for flavin mononucleotide, no ligand.
Setting [4] is: ligand present: flavin mononucleotide, designed as: OFF switch for flavin mononucleotide.

By apparent Kd is commonly meant the concentration giving half-maximal binding under the conditions of the assay. Consider “UAGAUUAGAAGUUAACAUGAGGAUCACCCAUGUAUUGGAACAGAGGAUAUGCAUGUUUGAUAGUAGCAGAAGGCUGAAGGUGGA”, for which the “apparent Kd” value amounted to 0.0981 µM under setting [1] and 0.104 µM under setting [2].
Turning to “AGAAACUACGAGAAGGACAUGAGGAUCACCCAUGUAACCACUAUGUGGAAUGUAGGAUAUCGUAGUUUCAGGAUCGUGAGAUCA”, the “apparent Kd” value was found to be 0.00617 µM under setting [3] and 0.00984 µM under setting [4].
The like results for “CUCUAUCAUGUAGGAUAUGCGUGGCGAAGCUAUGCAGAAGGACAUGAGGAUCACCCAUGUCUUUCUGUCUGCGGACGGACAGGG” were, in that order, 0.0331 µM and 0.0692 µM.
For the sequence “AGGUAGUCAGGAUAUUAGUGGUAGAGGGAUAACUUUAUUGUUGAGAAGGGACAUGAGGAUCACCCAUGUUUUGU”, the “apparent Kd” value was found to be 0.0263 µM under setting [3] and 0.0325 µM under setting [4].
The like results for “CCGUUACAUGAGGAUCACCCAUGUGAGGAUAUGGUUCGGUACUGUCCUGUCGCGUACUCCAGAAGGCACGUGUC” were, in that order, 0.0335 µM and 0.0348 µM.
Regarding “GAUCCACAUGAGGAUCACCCAUGUGAGGAUAUGAUACUAUGUACUUCGGUACAUAGUAUCAGAAGGCACAUUGA”, the “apparent Kd” value is, setting by setting: under setting [3], 0.114 µM; under setting [4], 0.0659 µM.
For the sequence “UGUGUGUCAGGAUAUCGCGCGCGCGCGGAAAUGUGUGUGUGUGAGAAGGGACAUGAGGAUCACCCAUGUGCGCG”, the “apparent Kd” value amounted to 0.115 µM under setting [3] and 0.263 µM under setting [4].
The like results for “ACAUGAGGAUCACCCAUGUUAUCCGGGACUUCAAUUGUUUCUAGAAGGCUGUUUGCUUGUUAGUCAGAGGAUAUAGAAUCAAAU” were, in that order, 0.0102 µM and 0.0101 µM.
For the sequence “GUAGCAUACCGAGGAUAUUCAUACAAUAAAUAGACAUGAGGAUCACCCAUGUGGCGAAAGCCUUGGGAGAAGGCGGAAUGCUAC”, the “apparent Kd” value by setting is: under setting [1], 0.451 µM; under setting [2], 0.0376 µM.
For “UAAAAUCAUGUAGGAUAUGCGUGGCGAAGCUAUGCAGAAGGACAUGAGGAUCACCCAUGUCUUACCUAGCGUACUAGGUUAAAG”, the “apparent Kd” value was 0.0197 µM under setting [3] and 0.107 µM under setting [4].
In the case of “GAUUGACAUGAGGAUCACCCAUGUGAGGAUAUCGGCCGGACCUUGUUAGCUUCCAUCGUGAGAAGGCACAUAGG”, the “apparent Kd” value is, setting by setting: under setting [3], 0.0305 µM; under setting [4], 0.0315 µM.
For “AAAAAGGCAGGAUAUACGAGUCAAAGAAAAGACAAAAAGGGACAUGAGGAUCACCCAUGUAGAAGGGCCAAAAA” the same measures were 0.0369 µM and 0.227 µM.
For “UGGUACUAGGGAGGAUAUGGGAAGAUACAUGAGGAUCACCCAUGUUUAAGAAUGCCGAGAGGCAACGAGAAGGCCCUAGUACCU”, the “apparent Kd” value reads like this: under setting [1], 0.793 µM; under setting [2], 0.132 µM.
For the sequence “GCCAGAGCAGGAUAUCUAUAUUAUCACAUGAGGAUCACCCAUGUCCAGCGAAAGCUGGAGGGAGAAGGGCUCUGGC”, the “apparent Kd” value worked out at 0.0732 µM under setting [3] and 0.0338 µM under setting [4].
The like results for “CAUUAAUUCAUUAUAGUUAUUAUACAGGAUAUGUUACAUGAGGAUCACCCAUGUUAUCAUGGUAAACAGAAGGGUAUAUAAAGU” were, in that order, 0.0335 µM and 0.0575 µM.
For “GGUACUCAAAGAGUACCAAUACGAACAUGAGGAUCACCCAUGUAGGAUAUGCUACUCAAAGAGUAGCAGAAGGACAUGUGCAUA”, the “apparent Kd” value turned out to be 0.0221 µM under setting [3] and 0.135 µM under setting [4].
The like results for “GACUUGUCAGGAUAUCUUACAUUUGCAUCGUAGUUACCAUUGGAGAAGGGACAUGAGGAUCACCCAUGUUUGGU” were, in that order, 0.0352 µM and 0.0349 µM.
The like results for “UCUAAUUAGUGAGGAUAUGCAUAAUUUAUAACUGCAGAAGGCACAAACCUCAAGACAUGAGGAUCACCCAUGUGGAAUAUAGAU” were, in that order, 0.0938 µM and 0.215 µM.
As to “UAUUUGUGAGGAUAUGAGUCGUAGAACAAUAGUACUACGUCUCAGAAGGCACAUGAGGAUCACCCAUGUACCUC”, the “apparent Kd” value worked out at 0.0179 µM under setting [3] and 0.122 µM under setting [4].
“AGUGCGAUGGGAGGAUAUCAUGGUCUAAUUAAUAAAAGGAUCACAUGAGGAUCACCCAUGUGUCAUGAGAAGGCCCUCGAGACC”: the “apparent Kd” value was found to be 0.0742 µM under setting [1] and 0.0112 µM under setting [2].
For the sequence “AGAUCUCAAUAAGAUCCAAUACGAACAUGAGGAUCACCCAUGUAGGAUAUGCUAGAAGUAGAGUAGCAGAAGGACAAGUACCUU”, the “apparent Kd” value under setting [3] worked out at 0.0184 µM and the “apparent Kd” value under setting [4] is 0.0157 µM.
For “CAUACACAUGAGGAUCACCCAUGUGAGGAUAUGCGUACGUUGUCCGUAGGCGACGUGCGCAGAAGGCGCUUGGU” the same measures were 0.0571 µM and 0.0686 µM.
The like results for “GUCAUGUUAGGAUAUCAAACAUGUGACUUCGGUCACUGUCCUGAGAAGGAACAUGAGGAUCACCCAUGUUGGAC” were, in that order, 0.0178 µM and 0.0474 µM.
For “GUUAUUUAUGUAGGAUAUGCGAGGCGAGCCUAAGCAGAAGGACAUGAGGAUCACCCAUGUAUUGCGGUCUGCGUUCAGAUCGCU” the same measures were 0.0324 µM and 0.15 µM.
With “AACCUAUUACAGAAGGCCAGCUACAUGAGGAUCACCCAUGUCGAGUCAUGGAGGAUAUGUAGUAAUUCACUCACAGAUGAGUAC”, the “apparent Kd” value under setting [1] amounted to 0.0289 µM and the “apparent Kd” value under setting [2] was 0.00578 µM.
For the sequence “UUUUAACAUGAGGAUCACCCAUGUGAGGAUAUCGAAAUUUAUAUUAAUAUUAUUAAAACGAGAAGGCACAUUUU”, the “apparent Kd” value stood at 0.0631 µM under setting [3] and 0.0828 µM under setting [4].
“AUGACCUCAGUCAGGAUAUCGGCGCGGUGACGACUCGAGAAGGGACAUGAGGAUCACCCAUGUCUCGAUUAUAG”: the “apparent Kd” value runs as follows: under setting [3], 0.0154 µM; under setting [4], 0.0222 µM.
On to “CCCAAACUUGGGCUUGGUGGUGCAUAGGAUAUCCUUGGACAUGAGGAUCACCCAUGUACAACUGUGGAGAAGGGUGCAGGACCU”, for which the “apparent Kd” value reads like this: under setting [1], 0.227 µM; under setting [2], 0.0396 µM.
In the case of “AUUACGUCAGGAUAUCUGAUGUCUAACUUCGGUUAGACAUCAGAGAAGGGACAUGAGGAUCACCCAUGUAAUAG”, the “apparent Kd” value is, setting by setting: under setting [3], 0.0545 µM; under setting [4], 0.0563 µM.
“UAAACAUGAGGAUCACCCAUGUAAAGAUCGGUAGUAGAGAGUGAGGAUAUACUAAAUUUUAUGGAGUAGAAGGCACUGGGUUCU”: the “apparent Kd” value is, setting by setting: under setting [1], 0.0401 µM; under setting [2], 0.0323 µM.
In the case of “UCAUUAUAAAUCCAUCAUAACUACAUGAGGAUCACCCAUGUGCAGGAUAUCGAUUAUUUUACUAACGAGAAGGGCAAAUACAGA”, the “apparent Kd” value reads like this: under setting [3], 0.0375 µM; under setting [4], 0.0724 µM.
In the case of “AUUUAUGGCCAGAAGGACAUGAGGAUCACCCAUGUAGGAUAUGGACGAUUUUGCUCGGCGGUUUGUUAAGGAAGCACCGGUGGU”, the “apparent Kd” value is 0.0143 µM under setting [1] and 0.00723 µM under setting [2].
The like results for “AAUUGGAACUAAGGAUAUCUGUAUUUUGUUGAAACAUGAGGAUCACCCAUGUUCAUGAAAUUAUAGGAGAAGGUAGAUCCAUAA” were, in that order, 0.005 µM and 0.0046 µM.
Take “UCAGGCUUCGAGAAGGACAUGAGGAUCACCCAUGUGCGUGUGAAGCAGCCGUGAGGCUGCAUCAUGUAGGAUAUCGGAGUCUGA”: the “apparent Kd” value is, setting by setting: under setting [3], 0.0756 µM; under setting [4], 0.459 µM.
The like results for “GGUUGGCGAGGAUAUACAUGAGGAUCACCCAUGUGAGAGAUACUAGUGAGGUCGAUUGGUAGAAGGCGCUGACA” were, in that order, 0.108 µM and 0.0586 µM.
Consider “CGGUCGAAGUAAGGAUAUCGACUGGAUAACAGUCGAGAAGGUACAUGAGGAUCACCCAUGUAAUCCUAUAAUAAAUAACGACCG”, for which the “apparent Kd” value came to 0.0121 µM under setting [3] and 0.0155 µM under setting [4].
Consider “UGUCGGAGCAGAGGAUAUUACAUGAGGAUCACCCAUGUAUGAACCAAGAGCUGGAAACAGCAAUGUAAGAAGGCUGCUCCGACA”, for which the “apparent Kd” value worked out at 0.0109 µM under setting [3] and 0.121 µM under setting [4].
For “AGCUGUGACGUUACAGUUCCGUUACAUGAGGAUCACCCAUGUCAGGAUAUAUGCACUCUUGAAUCAUAGAAGGGACAGAGGUGG” the same measures were 0.161 µM and 0.157 µM.
In the case of “GUUAUAAAGGUAGGAUAUAGUAUUAUAAUUAAAUUAGAAGGAUCUCACAUGAGGAUCACCCAUGUAAGAGGAUCACCCAUGUAU”, the “apparent Kd” value is, setting by setting: under setting [3], 0.0114 µM; under setting [4], 0.00866 µM.
For “GCAGUAAAUAAAUGCACAUGAGGAUCACCCAUGUGGGAGGCACAGGAUAUCGUAUCAUAGUGGUACGAGAAGGGUGAUAAUCUC”, the “apparent Kd” value under setting [1] was determined as 0.425 µM and the “apparent Kd” value under setting [2] worked out at 0.0844 µM.
As for “GUAGCUAGUACAGGAUAUUAGUGUGUGUAAUAUUGAGAAGGGUACAUGAGGAUCACCCAUGUGAUCAAUCACUGUUAAGGUUGC”, the “apparent Kd” value came out at 0.0804 µM under setting [3] and 0.064 µM under setting [4].
For “GCCUUAUCCGUCAGGAUAUACAGUUGUUAGUUGUUGUAGAAGGGACAUGAGGAUCACCCAUGUACAUUACAUUG” the same measures were 0.0212 µM and 0.0226 µM.
The like results for “GUGCCUAUCUGAGGAUAUCAACGCACUUGAGCGUGAGAAGGCAGAGGUACAUGAGGAUCACCCAUGUCCUCCAUAAAAUAAAAG” were, in that order, 0.00665 µM and 0.0141 µM.
For the sequence “UUUUUACAUGAGGAUCACCCAUGUCAGGAUAUCCUUAUAUUUUAUUAUUUUAUUUUUUGGAGAAGGGACUAUUA”, the “apparent Kd” value came out at 0.367 µM under setting [3] and 0.225 µM under setting [4].
Take “UUACAUACAAAGGUACAUGAGGAUCACCCAUGUUUGUUGGGAAGAAGGGUAACAAUACUACACAUACAGGAUAUUUCACAAAUA”: the “apparent Kd” value was found to be 0.048 µM under setting [1] and 0.0313 µM under setting [2].
Consider “GAACGGUGAGCAGGAUAUCCACAUUGUCUCCUACAUGAGGAUCACCCAUGUGGAGAAGGGUUUAUAAGUUCGUGUAUACUCAAC”, for which the “apparent Kd” value came to 0.00635 µM under setting [3] and 0.0069 µM under setting [4].
With “GCCUAACAUGAGGAUCACCCAUGUCGUGGGUUGUUAGGAUAUGGACCGCAAAACGCGGUACCAGAAGGAAUAGAAA”, the “apparent Kd” value turned out to be 0.555 µM under setting [1] and 0.297 µM under setting [2].
Consider “UUAAAUCAUGUAGGAUAUGCAUGGCGAAGCUACGCAGAAGGACAUGAGGAUCACCCAUGUUAUAGCUACCCAGUACGGUGGCAA”, for which the “apparent Kd” value came to 0.0955 µM under setting [3] and 0.251 µM under setting [4].
